Results on 7 compounds are retold here after PubChem BioAssay AID720661 (The Scripps Research Institute Molecular Screening Center, 2013).

Activity calls are given as the source filed them.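 Rule for the calls: active = EC50 of 10 µM or lower; inactive = EC50 above 10 µM.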

This test deals with 293 cells GAL4-VP16 luciferase reporter, luminescence. The test is described as follows: nonselective transcriptional activation, VP16 reporter – cell-based, luminescence, late stage, counter-screen for BRM (SMARCA2) activator project, dose response (AID 720661). The method in brief:
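System: 293 cells carrying GAL4-VP16 and pGL4.31 reporter / Doses: Ten-point threefold dilution series, top 91.2 µM nominal / Timing: 24 h compound treatment, 37 °C / Measured by: One-Glo luminescence / Read-out basis: EC50 from four-parameter fit of percent activation / Control set: DMSO and SAHA reference wells for normalization / Replication: each concentration tested in triplicate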
In general terms: A counterscreen serves to expose hits that act by an unwanted route or on another target.

On to `O=C(NCC1(c2nc(-c3ccccc3)cs2)CCOCC1)c1cccc(-c2noc(C(F)(F)F)n2)c1`, for which the EC50 is > 91.2 µM (inactive). Take `Oc1ccccc1OCc1nc2ccccc2s1`: the EC50 is > 91.2 µM (inactive).

Turning to `COc1ccc(-c2nc(C#N)c(NC3CC3)o2)cc1`, the EC50 was > 91.2 µM (inactive). For `Cc1cc(C)c2nc(NC(=O)C(C)C)sc2c1` the value was > 91.2 µM (inactive); for `Cc1ccc(Nc2nc(-c3ccccc3)c(C)s2)cc1`, > 91.2 µM (inactive); for `Clc1ccc(Cc2nc(-c3ccccc3)cs2)cc1`, > 91.2 µM (inactive). For `Cc1nc(NC(=O)c2cccc(Br)c2)sc1C` the value was > 91.2 µM (inactive).

Broadly, the EC50 is the concentration needed to bring the measured effect to its halfway point.
